Measured values from different studies.
Each line is one published result; the experiments were not run side by side.
EGFR: Epidermal growth factor receptor (EGFR, Homo sapiens, UniProt P00533)
EGFR L858R/T790M: Epidermal growth factor receptor (EGFR, Homo sapiens, UniProt P00533, L858R/T790M)

| SMILES | target | observed | mode | technique | endpoint | value |
| --- | --- | --- | --- | --- | --- | --- |
| Cc1c(Cc2ccccc2)c(=O)oc2c(C)c(OCC(=O)NN=Cc3ccc([N+](=O)[O-])cc3)ccc12 | EGFR | enzyme activity | inhibitor | ATP luminescence | IC50 | 313 nM |
| Cc1ncc(CN2CCN(Cc3ccccn3)CC2)c2cc(C(=O)c3ccc4c(c3)OCCO4)oc12 | EGFR L858R/T790M | enzyme activity | inhibitor | ADP detection | IC50 | 3.23 nM |
| COc1ccc2[nH]c(C(=O)Nc3nc(CC(=O)O)cs3)cc2c1 | EGFR | enzyme activity | inhibitor | ELISA | IC50 | 1740 nM |
| C=CC(=O)Nc1cc(Nc2ncc(C(=O)OC(C)C)c(-c3cn(C)c4ccccc34)n2)c(OC)cc1N(C)CCN(C)C | EGFR L858R/T790M | enzyme activity | inhibitor | – | IC50 | 0.6 nM |
| CCc1c(C)c2ccc(OCC(=O)NN=Cc3ccc([N+](=O)[O-])cc3)cc2oc1=O | EGFR | enzyme activity | inhibitor | ATP luminescence | IC50 | 414 nM |
| O=C(O)Cc1csc(NC(=O)c2cc3ccccc3[nH]2)n1 | EGFR | enzyme activity | inhibitor | ELISA | IC50 | 618 nM |
| COC(=O)[C@]12CCC(C)(C)C[C@H]1[C@H]1C(=O)C=C3[C@@]4(C)C=C(C#N)C(=O)C(C)(C)[C@@H]4CC[C@@]3(C)[C@]1(C)CC2 | EGFR L858R/T790M | binding | – | MST | Kd | 1.1 µM |
| Cc1ncc(CN2CCc3ccccc3C2)c2cc(C(=O)c3ccc4c(c3)OCCO4)oc12 | EGFR L858R/T790M | enzyme activity | inhibitor | ADP detection | IC50 | 10.8 nM |
| O=C(CCn1c(=O)ccc2ccccc21)N1CCOCC1 | EGFR | enzyme activity | inhibitor | – | IC50 | 52.7 nM |
| CC(C)=CCc1c(O)c(O)c2oc3c(O)ccc(O)c3c(=O)c2c1CC=C(C)C | EGFR | binding | – | SPR | Kd | 19 µM |
| C=CC(=O)N1CC[C@@H](Oc2nc(Nc3ccc(N4CCC(N5CCN(C)CC5)CC4)cc3)c(C(N)=O)nc2CC)C1 | EGFR L858R/T790M | enzyme activity | inhibitor | – | IC50 | 1.2 nM |
| Cc1ccc2c(-c3cc4c(CN5CCN(Cc6ccccn6)CC5)cnc(C)c4o3)cc(=O)oc2c1 | EGFR L858R/T790M | enzyme activity | inhibitor | ADP detection | IC50 | 12.4 nM |
